# Rows were chosen to be rich in hits. Some 2% of all compounds tested hit in one or more screens of this group.
# LGR2 antag: Drosophila LGR2 receptor signaling inhibition | HEK293 LGR2, CRE-luciferase, bursicon-stimulated, 4 h | inhibition, % at 9.99 µM | actives 0.35% (n = 380,000);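 active = drop in luminescence signal, shown as inhibition above about 50% in the replicate tests, limit read from the data, passing the limit was not always enough; inconclusive = probably only some replicates passing the limit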;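 note: agonist challenge used bursicon conditioned medium at about half maximal strength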
# TROY signal inh: TROY signaling inhibition | Q293 LMP1-TROYcd NF-kB luciferase reporter, 4 h | inhibition, % at 10 µM | actives 0.98% (n = 360,000) | AID 1347056;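 active = compounds whose plate-normalised and pattern-corrected inhibition of the luciferase reporter signal at the single screening dose is 50% or more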
# XiGFP reactiv: reactivates the inactive X chromosome in mouse fibroblasts | XiGFP mouse fibroblasts, % GFP-positive cells imaging, 3 d; cells co-treated with 5-aza-dC sensitizer; scaled so ellipticine positive control = 100% | activation, % at 7.58 µM | actives 0.055% (n = 360,000) | AID 743238;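 active = mean normalized replicate activation at least 10% and every replicate at or above 10%; inconclusive = only one of the two criteria met; inactive = mean below 10% and not all replicates reach 10%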;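 note: 0% = median of on-plate neutral control wells and 100% = ellipticine 6 µM median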
#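 Assay system – SV40-immortalized XiGFP fibroblast cells, line 68-5-11 · Buffer or medium – DMEM supplemented with 5-aza-dC as sensitizing agent · Dosing – one concentration, pinned · Benchmarks – positive control ellipticine, 6 µM final · Times – 3 days compound exposure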
# TWEAK-Fn14 inh: inhibitors of TWEAK-Fn14 interaction signaling; TWEAK-stimulated Fn14 reporter cells, luciferase luminescence, 8 h; AID 1159606; inhibition, % at 10 µM; actives 2% (n = 360,000); in the data active = inhibition above about 50%
# CaV13 ICDI inh: Disruptors of the CACNA1D IQ motif to Ca2+-dependent inactivation inhibitor domain association, primary screening, Förster resonance energy transfer in intact living … | AID 743397 | HEK cells, CFP/YFP FRET ICDI-IQ, plate reader, 10 min; percent FRET-ratio fall versus neutral wells | actives 0.098% (n = 340,000) | inhibition, % at 12.3 µM;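 active = mean replicate inhibition of at least 30% and at least 1% of replicates passing that level; inconclusive = only one of the two criteria is met; inactive = neither criterion is met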;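 note: 0% = median of the neutral control wells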
# * = called active by the depositor; ? = inconclusive; nt = no result shown; + = active, no number.
SMILES,LGR2 antag,TROY signal inh,XiGFP reactiv,TWEAK-Fn14 inh,CaV13 ICDI inh
C[C@H](CO)N1C[C@H](C)[C@@H](CN(C)Cc2ccc(C(=O)O)cc2)Oc2ccc(NC(=O)Cc3ccccc3)cc2CC1=O,15,nt,0,nt,nt
O=C(CSc1cccc2cccnc12)N/N=C/c1ccc(F)cc1,-4,-11,0,-25,-2
C[C@@H]1CN([C@H](C)CO)C(=O)Cc2cc(NC(=O)CCC(F)(F)F)ccc2O[C@@H]1CN(C)S(=O)(=O)c1ccc(F)cc1,17,nt,-1,nt,nt
CCN(CC)CCCN(Cc1cc2cc3c(cc2[nH]c1=O)OCCO3)C(=O)Nc1ccccc1,nt,78*,nt,37,nt
COc1ccc2c3c(n(C)c2c1)[C@H](CO)N(C(C)=O)CC31CN(Cc2cccnc2)C1,nt,nt,0,nt,nt
CCC(=O)N(CC)C[C@H]1[C@H](c2ccccc2)[C@@H](CO)N1C(C)=O,11,nt,0,nt,nt
COCC(=O)Nc1ccc2c(c1)C(=O)N(C)C[C@H](OC)[C@H](C)CN(C(=O)c1ccncc1)[C@H](C)CO2,9,nt,0,nt,nt
COc1ccc(/C=C/c2nc3ccccc3n2C)cc1,96*,48,0,76*,8
O=C(Nc1nncs1)c1cc2c(s1)CCC2,-10,-59,0,-21,-4
CC12CCC3C(CCC4N(CCO)CCC34C)C1CCC2O (configuration not stated),7,-7,0,94*,-3
Cc1ccc(-c2nn(-c3ccccc3)cc2/C=N/NC(=O)c2ccc(Br)o2)cc1,nt,10,nt,35,-1
Cc1noc(C)c1CSc1nc2ccccc2nc1NS(=O)(=O)c1ccc(Cl)cc1,nt,57*,nt,18,nt
COc1ccccc1/C=C/c1nc2ccccc2c(=O)o1,2,-14,0,27,-21
O=C(NCC(c1ccco1)N1CCCC1)c1ccccc1F (configuration not stated),-9,57*,nt,53*,-8
Fc1ccc(-[n+]2nc(Nc3ccccc3)sc2-c2c(Cl)cccc2Cl)cc1,71*,40,0,24,-4
CC1CCC(C(C)C)C(OC(=O)Cn2c(-c3ccc(F)cc3)[n+](C)c3ccccc32)C1 (configuration not stated),?,31,0,45,-3
CCCC(=O)Nc1cnc(NC(=O)c2cccc(F)c2)cc1C,nt,29,nt,66*,nt
COc1ccc(-c2n[nH]c(C)c2-c2ccc(Cl)cc2)c(O)c1OC,nt,42,nt,55*,-3
COC(=O)c1ccccc1-c1ccc(C(c2c(C)[nH][nH]c2=O)c2c(C)[nH][nH]c2=O)o1,15,-2,0,17,-7
COc1ccc(-c2nsc3c(N4CCN(S(=O)(=O)c5ccccc5F)CC4)ncnc23)cc1,-9,-24,nt,-24,-8
N#C[C@H]1[C@@H](c2ccccc2C2=CCCC2)[C@@H](CO)N1C(=O)NC1CCCC1,4,nt,0,nt,nt
O=C(Nc1ccccc1)Nc1cc(OCC(F)(F)F)cc(OCC(F)(F)F)c1,30,43,0,59*,-1
Nc1nc(-c2ccccc2)c(-c2ccccc2)n1N,3,-21,0,10,-4
CCCCN(Cc1ccccc1)c1ncnc2nc[nH]c12,nt,-19,nt,-12,nt
N#CC1=C(N)Oc2cc(N)ccc2C1c1ccc(F)cc1F (configuration not stated),13,-64,0,26,+
SMILES,LGR2 antag,TROY signal inh,XiGFP reactiv,TWEAK-Fn14 inh,CaV13 ICDI inh
Nc1ccc(-c2nc3c(Cl)c(N)ccc3[nH]2)cc1,nt,-22,nt,61*,nt
Cc1ccc([N+](=O)[O-])cc1NC(=O)c1ccc2c(c1)OCO2,-10,-2,0,-7,2
CC(=O)N1C[C@@H]2[C@H](c3ccccc31)[C@@H](CO)N2C(=O)CC1CC1,3,nt,0,nt,nt
Cc1ccc(NS(=O)(=O)c2ccc(NC(=O)CN(c3cc([N+](=O)[O-])ccc3C)S(C)(=O)=O)cc2)c(C)c1,17,39,0,62*,-3
COc1ccc(NC(=O)/C(C#N)=C\c2cc(C)n(-c3ccc4c(c3)OCO4)c2C)cc1,9,21,0,51*,-16
CNC(=O)C[C@H]1CC[C@H]2[C@@H](COc3ccc(NC(=O)c4cc(C)on4)cc3C(=O)N2C)O1,8,nt,0,nt,nt
NS(=O)(=O)c1cccc(NC(=O)CSc2nc3nc(-c4cccs4)cc(C(F)(F)F)c3c(=O)[nH]2)c1,2,8,0,9,-3
C[C@H](CO)N1C[C@H](C)[C@@H](CN(C)S(C)(=O)=O)Oc2ccc(NC(=O)C3CC3)cc2CC1=O,-10,nt,0,nt,nt
Cc1ccc(NS(=O)(=O)c2cc(NC(=O)c3ccc4c(c3)NC(=O)CS4)ccc2C)c(C)c1,24,64*,0,72*,-3
Cc1ccc(NC(=O)C2CCN(S(=O)(=O)c3ccc4c(c3)NC(=O)C(C)S4)CC2)cc1Cl (configuration not stated),28,47,0,63*,-6
CC(NC(=O)c1ccc(F)cc1)c1ccc2c(c1)CCCC2 (configuration not stated),nt,53*,nt,20,-6
N=c1oc2ccccc2cc1C(=O)Nc1ccccc1,19,-72,0,78*,-19
Cc1ccc(-n2ncc3c(NNC(=O)c4ccco4)ncnc32)cc1Cl,1,19,0,50*,-4
Cc1[nH]c2ccccc2c1C(=O)CSc1nc2cc(S(=O)(=O)N3CCCCC3)ccc2o1,nt,-11,nt,55*,-5
C[C@H](CO)N1C[C@H](C)[C@@H](CN(C)S(=O)(=O)c2ccc(F)cc2)Oc2ncc(-c3ccncc3)cc2C1=O,-1,nt,-2,nt,nt
O=C(NCCc1ccccc1F)c1ccc2c(c1)OCCO2,102*,86*,0,108*,-6
CC(C)C(=O)N=C1NC(=O)CS1,0,3,0,-4,6
O=C(CCNS(=O)(=O)c1cccc2nsnc12)Nc1ccc2c(c1)OCCO2,nt,3,nt,58*,-5
NC(=S)N/N=C/c1coc2cc(Br)ccc2c1=O,1,-17,0,13,1
Cc1cc(C)nc(SC2=CS(=O)(=O)c3ccccc32)n1,nt,15,nt,53*,-5
Cc1cc(NC(=O)c2cccs2)ncc1NC(=O)C(C)(C)C,20,51*,0,47,6
S=C(Nc1ccc(Br)cc1)Nc1ccc2c(c1)OCCO2,-16,-6,0,-13,-2
CCOC(=O)C1=NNC(C(=O)c2ccc(Cl)cc2)C1c1ccc(OC)cc1 (configuration not stated),3,-8,0,-13,-6
C/C=C/c1ccc([C@H]2[C@H](CO)N3C(=O)CN(Cc4ccccc4)C[C@@H]23)cc1,8,nt,0,nt,nt
CC(C)NC(=O)Nc1ccc2c(c1)C(=O)N([C@H](C)CO)C[C@H](C)[C@@H](CN(C)C(=O)CCCN(C)C)OCCCC[C@H](C)O2,11,nt,0,nt,nt
C=C1C(=O)[C@]23C[C@H]1CC[C@H]2[C@]1(C)[C@@H](OC(C)=O)CC[C@@](C)(C(=O)O)[C@H]1C[C@@H]3O,32,27,5,79*,-7
COc1cc(C(=O)NCCCNc2nc3cc(C)cc(C)c3cc2C#N)cc(OC)c1OC,nt,18,nt,-14,-5
CCN1/C(=C/C=C/c2sc3ccccc3[n+]2CC)Sc2ccccc21,nt,53*,nt,96*,nt

# Source: PubChem BioAssay
